Molecules are shown by their SMILES.

Test [1] concerns HCT-116. The test is described as follows: Antiproliferative activity against human HCT-116 cells assessed as reduction in cell viability after 72 hrs by MTT assay. As to conditions: HCT-116, 72 h.
The test system of test [2] is K562. The test is described as follows: Induction of cell cycle arrest in human K562 cells assessed as accumulation at G2 phase at 2 uM after 48 hrs by propidium iodide staining based flow cytometric analysis (reference value: 10.96 to 12.03%). Type of test: functional. (In general: In flow cytometry, cells or beads pass a laser one at a time.)
Test [3] deals with B16. The test is described as follows: Antiproliferative activity against mouse B16 cells assessed as reduction in cell viability after 72 hrs by MTT assay. As to conditions: B16, 72 h. In general terms: Tetrazolium dyes change colour on reduction, which living cells bring about.
Test [4] deals with HepG2. The test is described as follows: Induction of cell cycle arrest in human HepG2 cells assessed as accumulation at S phase at 1 uM after 48 hrs by propidium iodide staining based flow cytometric analysis (reference value: 33.22 to 33.58%). The test is classed as functional.
For test [5], the system named is HepG2. The test is described as follows: Induction of cell cycle arrest in human HepG2 cells assessed as accumulation at G1 phase at 0.5 uM after 48 hrs by propidium iodide staining based flow cytometric analysis (reference value: 49.46 to 50.3%). Type of test: functional. The gist of the method: (§1)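 HepG2 cells were treated with 0, 0.50, 1.0 or 2.0 test agent for 48 h. Cells were washed in cold PBS and fixed in 70% ethanol at −20 °C overnight. DNA-content distribution was measured by flow cytometry. Mean ± SD, three independent experiments.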

Test [6] deals with K562. The test is described as follows: Induction of cell cycle arrest in human K562 cells assessed as accumulation at G1 phase at 2 uM after 48 hrs by propidium iodide staining based flow cytometric analysis (reference value: 43.24 to 43.37%). Type of test: functional.
Test [7] has as its system HepG2. The test is described as follows: Induction of cell cycle arrest in human HepG2 cells assessed as accumulation at G1 phase at 1 uM after 48 hrs by propidium iodide staining based flow cytometric analysis (reference value: 49.46 to 50.3%). The test is classed as functional. The gist of the method: as §1
Test [8] has as its system HepG2. The test is described as follows: Induction of cell cycle arrest in human HepG2 cells assessed as accumulation at G1 phase at 2 uM after 48 hrs by propidium iodide staining based flow cytometric analysis (reference value: 49.46 to 50.3%). The test is classed as functional. The gist of the method: as §1
Test [9] concerns K562. The test is described as follows: Induction of cell cycle arrest in human K562 cells assessed as accumulation at S phase at 1 uM after 48 hrs by propidium iodide staining based flow cytometric analysis (reference value: 44.73 to 45.96%). Type of test: functional.
Test [10] deals with HepG2. The test is described as follows: Induction of cell cycle arrest in human HepG2 cells assessed as accumulation at S phase at 2 uM after 48 hrs by propidium iodide staining based flow cytometric analysis (reference value: 33.22 to 33.58%). Type of test: functional.
The test system of test [11] is HepG2. The test is described as follows: Induction of cell cycle arrest in human HepG2 cells assessed as accumulation at G2 phase at 1 uM after 48 hrs by propidium iodide staining based flow cytometric analysis (reference value: 16.48 to 16.97%). Type of test: functional. The gist of the method: as §1
Test [12] has as its system HepG2. The test is described as follows: Antiproliferative activity against human HepG2 cells assessed as reduction in cell viability after 72 hrs by MTT assay. As to conditions: HepG2, 72 h.
Test [13] deals with K562. The test is described as follows: Induction of cell cycle arrest in human K562 cells assessed as accumulation at G2 phase at 0.5 uM after 48 hrs by propidium iodide staining based flow cytometric analysis (reference value: 10.96 to 12.03%). The test is classed as functional.
Test [14] in a line: Cytotoxicity against human PBMC cells assessed as cell viability after 72 hrs by MTT assay.
Test [15] deals with MCF7. The test is described as follows: Antiproliferative activity against human MCF7 cells assessed as reduction in cell viability after 72 hrs by MTT assay. As to conditions: MCF7, 72 h.
Test [16] concerns K562. The test is described as follows: Induction of cell cycle arrest in human K562 cells assessed as accumulation at S phase at 2 uM after 48 hrs by propidium iodide staining based flow cytometric analysis (reference value: 44.73 to 45.96%). The test is classed as functional.
Test [17] deals with HepG2. The test is described as follows: Induction of cell cycle arrest in human HepG2 cells assessed as accumulation at G2 phase at 2 uM after 48 hrs by propidium iodide staining based flow cytometric analysis (reference value: 16.48 to 16.97%). The test is classed as functional.
Test [18] concerns K562. The test is described as follows: Induction of cell cycle arrest in human K562 cells assessed as accumulation at G1 phase at 0.5 uM after 48 hrs by propidium iodide staining based flow cytometric analysis (reference value: 43.24 to 43.37%). Type of test: functional.
The subject of test [19] is L02. The test is described as follows: Cytotoxicity against human L02 cells assessed as cell viability after 72 hrs by MTT assay. As to conditions: L02, 72 h.
Test [20] deals with HepG2. The test is described as follows: Induction of cell cycle arrest in human HepG2 cells assessed as accumulation at G2 phase at 0.5 uM after 48 hrs by propidium iodide staining based flow cytometric analysis (reference value: 16.48 to 16.97%). Type of test: functional. The gist of the method:
as §1

The test system of test [21] is K562. The test is described as follows: Induction of cell cycle arrest in human K562 cells assessed as accumulation at S phase at 0.5 uM after 48 hrs by propidium iodide staining based flow cytometric analysis (reference value: 44.73 to 45.96%). The test is classed as functional.
The test system of test [22] is K562. The test is described as follows: Induction of cell cycle arrest in human K562 cells assessed as accumulation at G2 phase at 1 uM after 48 hrs by propidium iodide staining based flow cytometric analysis (reference value: 10.96 to 12.03%). The test is classed as functional.
In test [23] the test system is HepG2. The test is described as follows: Induction of cell cycle arrest in human HepG2 cells assessed as accumulation at S phase at 0.5 uM after 48 hrs by propidium iodide staining based flow cytometric analysis (reference value: 33.22 to 33.58%). The test is classed as functional.
The test system of test [24] is K562. The test is described as follows: Induction of cell cycle arrest in human K562 cells assessed as accumulation at G1 phase at 1 uM after 48 hrs by propidium iodide staining based flow cytometric analysis (reference value: 43.24 to 43.37%). Type of test: functional.

Consider `C=C1C(=O)[C@]23[C@H](O)[C@H]1CC[C@H]2[C@@]12CO[C@]3(O)[C@@H](O)[C@@H]1C(C)(C)CC[C@@H]2O` [ORIDONIN], for which the IC50 in [1] was 11.7 µM; in test [3], 24.9 µM; in test [12], 8.95 µM; in test [14], above 50 µM; in test [15] it was 13.8 µM; in test [19], 21.6 µM. Moreover, the Activity in test [2] was 6.62%; in test [4], 27.54%; in test [5] it was 57.11%; in test [6] it was 60.6%; in [7], 61.88%; in [8], 68%. The Activity is listed as 38.54% in test [9]; 26.2% in test [10]; 10.54% in [11]; 9.81% in [13]; 32.78% in test [16]; 5.8% in [17]. Further, the Activity in [18] stood at 46.09%; in [20], 13.25%; in test [21] it was 44.1%; in test [22], 5.79%; in test [23] it was 29.64%; in test [24], 55.67%.

As a reminder, the IC50 is the concentration needed to halve the response being measured.

These data come from ChEMBL document CHEMBL4706489, “Hydrogen sulfide releasing oridonin derivatives induce apoptosis through extrinsic and intrinsic pathways” (Eur J Med Chem, 2020).
